Article PMC11170706 (ACS Omega, 2024)

What was measured:
OSCC cell line SAS = assay: MTT cell proliferation assay, SAS cells; type: cell-based, human; conditions: for IC50: Homo sapiens, 72 h, read-out: IC50 value (μM) SAS; for Selectivity index (SI) IC50 (HaCaT)/IC50 (SAS): ratio of IC50 in HaCaT to IC50 in SAS
[1] = system: human normal cell line HaCaT; assay: MTT cell proliferation assay, HaCaT cells; type: cell-based; conditions: 72 h, read-out: IC50 value (μM) HaCaT
In short: (§1)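 Human lines kept in DMEM with 10% FBS and 1% Pen-Strep at 37 °C, 5% CO2. 2 × 10^3 cells/well were seeded, grown 24 h, then exposed to test compound for 72 h (SAS and T.Tn: 0, 5, 10, 25, 50, 100 μM; HaCaT: 0, 10, 25, 50, 75, 100 μM). MTT (5 mg/mL stock) was added for 2 h, formazan dissolved in DMSO, and A570 read. Percentage proliferation was taken relative to untreated control. IC50 was read where the dose–response curve crosses 50%.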

SAS cells [2] = assay: PI-based flow cytometric analysis of cell death; set-up: species or system human; conditions: 48 h, PI staining
In short: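 After 24 h attachment, 2 × 10^5 SAS cells per well received test compound for 48 h. Floating cells from the medium were pooled with trypsinized cells and washed three times in PBS. The unfixed cells were resuspended in PBS with PI and analysed by flow cytometry, with percentage of dead cells recorded.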

SAS cells [3] = assay: Wound-healing scratch assay; type: cell-based, human; conditions: 24 h
In short: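 SAS cells were seeded at 6 × 10^5 per well and grown to a monolayer. Cells were serum-starved in DMEM for 6 h to block proliferation, then scratched with a pipette tip and PBS-washed. Test compound was added and wounds were imaged at 0 and 24 h. Percentage wound area remaining is reported as mean ± SD, Student's t test, p < 0.05.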

[4] = system: esophageal cancer cell line T.Tn; assay: MTT cell proliferation assay, T.Tn cells; type: cell-based; conditions: Homo sapiens, 72 h, read-out: IC50 value (μM) T.Tn
In short: as §1

[5] = system: Bcl-2, caspases, COX-2, MMP-9, survivin, VEGF, Akt/mTOR and STAT-3 in SAS cells; assay: Western blot analysis of proteins involved in OSCC; type: cell-based, human; conditions: 24 h, AA2 2.5, 5, 10 μM, AA3 10, 15, 20 μM
In short: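 SAS cells were seeded at 4 × 10^5 per well, attached 24 h, then treated 24 h with test compound (0–20 μM). Lysis buffer: 20 mM HEPES, 250 mM NaCl, 2 mM EDTA, 0.1% Triton X-100, 1 mM DTT, protease inhibitors. Protein was quantified by Bradford and equal amounts run on 12% SDS-PAGE, then transferred to nitrocellulose. Blocking was 5% milk, primary antibody overnight at 4 °C, HRP secondary 2 h, ECL detection. α-Tubulin served as loading control.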

SAS cells [6] = assay: PI-RNase-based cell-cycle analysis; set-up: species or system human; conditions: 24 h, AA2 1-10 μM, AA3 5-20 μM, PI-RNase flow cytometry
In short: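 SAS cells were seeded at 2 × 10^5 per well, grown 24 h, then treated 24 h with test compound. Cells were trypsinized, PBS-washed and fixed overnight in 75% ethanol at −20 °C. They were stained with PI-RNase for 20 min in the dark and analysed by flow cytometry for the percentage of cells in each cycle phase.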

SAS cells [7] = assay: Colony formation; type: cell-based, human; conditions: for inhibition at 10 µM: read-out: inhibition/reduction of colony formation
In short: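 SAS cells were seeded at 2 × 10^3 per well and attached for 24 h. Test compound (1–20 μM range) was given for 24 h, then replaced with fresh medium for 10 days of growth. Colonies were washed in PBS, fixed in 70% ethanol for 4 h at −20 °C, stained with 0.01% crystal violet and counted. Plating efficiency = colonies/cells plated × 100. Survival fraction = PE treated/PE control.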

SAS cells [8] = assay: Annexin V-based flow cytometric analysis of apoptosis; type: cell-based, human; conditions: 48 h
In short: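 SAS cells were seeded at 2 × 10^5 per well, grown 24 h, then exposed to test compound for 48 h. Medium-borne and trypsinized cells were collected and washed three times in PBS. They were labelled with annexin V for 20 min, then PI for 10 min, and analysed by flow cytometry. Apoptosis was computed from quadrants Q2+Q4.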

SMILES: O=c1[nH]cc(F)c(=O)[nH]1 [5-FU, 5-fluorouracil, reference compound]
- IC50 (OSCC cell line SAS): 3 µM
- Selectivity index (SI) IC50 (HaCaT)/IC50 (SAS) (OSCC cell line SAS): 1.3
- IC50 [1]: 4 µM

SMILES: CC(C)=CCc1c(-c2cc(O)c(O)cc2O)oc2c3c(cc(O)c2c1=O)OC(C)(C)C=C3 [AA2, artonin E]
- cell death (SAS cells [2]; 10 μM): more than 80%
- wound area (initial gap) remaining (SAS cells [3]; 1 μM): approximately 25%
- wound area (initial gap) remaining (SAS cells [3]; 2.5 μM): 40%
- wound area (initial gap) remaining (SAS cells [3]; 5 μM): over 60%
- wound area (initial gap) remaining (SAS cells [3]; 10 μM): over 75%
- IC50 [4]: 8 µM
- effect on Akt/mTOR and STAT-3 signaling pathways [5]: inhibition of the Akt/mTOR and STAT-3 signaling pathways
- effect on Bcl-2 expression [5]: downregulation of Bcl-2
- effect on caspase-3 and caspase-9 [5]: activation of caspase-3 and caspase-9 in a dose-dependent manner
- effect on cell-cycle progression (SAS cells [6]): arrest of these cells in the S-phase
- IC50 (OSCC cell line SAS): 6 µM
- Selectivity index (SI) IC50 (HaCaT)/IC50 (SAS) (OSCC cell line SAS): 12
- inhibition at 5 µM (SAS cells [7]; Homo sapiens, read-out: inhibition of colony formation): > 90%
- inhibition at 10 µM (SAS cells [7]; Homo sapiens): > 90%
- reduction of colony formation (SAS cells [7]; SAS cells, 2.5 μM, 24 h treatment, 10 days culture): over 50%
- apoptosis (percentage of apoptotic cells) (SAS cells [8]; 2.5 μM): 8%
- apoptosis (percentage of apoptotic cells) (SAS cells [8]; 5 μM): 18%
- apoptosis (percentage of apoptotic cells) (SAS cells [8]; 10 μM): 22%
- IC50 [1]: 72 µM

SMILES: C=C(C)[C@H]1Cc2c(oc3c4c(cc(O)c3c2=O)OC(C)(C)C=C4)-c2c(O)cc(O)c(O)c21 [AA3, artobiloxanthone]
- cell death (SAS cells [2]; 20 μM): approximately 8%
- wound area (initial gap) remaining (SAS cells [3]; 5 μM): over 45%
- wound area (initial gap) remaining (SAS cells [3]; 10 μM): over 60%
- wound area (initial gap) remaining (SAS cells [3]; 15 μM): over 65%
- wound area (initial gap) remaining (SAS cells [3]; 20 μM): 90%
- IC50 [4]: 22 µM
- effect on Akt/mTOR and STAT-3 signaling pathways [5]: inhibition of the Akt/mTOR and STAT-3 signaling pathways
- effect on Bcl-2 expression [5]: downregulation of Bcl-2
- effect on caspase-3 and caspase-9 [5]: activation of caspase-3 and caspase-9 in a dose-dependent manner
- effect on cell-cycle progression (SAS cells [6]): arrest of these cells in the S-phase
- IC50 (OSCC cell line SAS): 11 µM
- Selectivity index (SI) IC50 (HaCaT)/IC50 (SAS) (OSCC cell line SAS): 6.4
- inhibition at 10 µM (SAS cells [7]; Homo sapiens): > 80%
- apoptosis (percentage of apoptotic cells) (SAS cells [8]; 5 μM): 8%
- apoptosis (percentage of apoptotic cells) (SAS cells [8]; 10 μM): 18%
- apoptosis (percentage of apoptotic cells) (SAS cells [8]; 15 μM): 26%
- apoptosis (percentage of apoptotic cells) (SAS cells [8]; 20 μM): 30%
- IC50 [1]: 70 µM
